Hits are enriched below; roughly 4.7% of the tested compounds scored in any of these assays.
MC4R antagonist – antagonists of human melanocortin 4 receptor (MC4R); AID 540295; P32245; MC4R-expressing cells, MTII-stimulated cAMP, LANCE TR-FRET; inhibition, % at 6.5 µM; hit rate 0.48% among 360,000;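 active = inhibition above its plate's cutoff, the mean of tested wells on that plate plus 3 SD, cut at about 29% in these data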;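 also: 0% = Melanotan II alone and 100% = Melanotan II plus saturating MCL0020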
Target sequence (P32245 whole entry, looked up): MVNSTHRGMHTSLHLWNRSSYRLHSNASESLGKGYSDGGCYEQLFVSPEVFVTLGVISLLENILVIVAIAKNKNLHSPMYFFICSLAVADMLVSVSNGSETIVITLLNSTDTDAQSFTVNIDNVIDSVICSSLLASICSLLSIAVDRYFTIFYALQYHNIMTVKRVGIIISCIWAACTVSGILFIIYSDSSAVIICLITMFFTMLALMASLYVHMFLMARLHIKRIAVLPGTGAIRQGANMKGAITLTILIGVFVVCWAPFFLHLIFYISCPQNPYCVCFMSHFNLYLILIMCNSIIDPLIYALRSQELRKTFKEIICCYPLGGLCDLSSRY
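Material: U2OS-MC4R stable cell line | Reagent: Melanotan II challenge after compound preincubation | Doses: One concentration, 6.5 µM nominal | Incubation: 30-min compound preincubation, 1-h Melanotan II challenge, 1-h detection, room temperature | Signal: TR-FRET cAMP assay | Replicates: One well per compound, no replicates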
AHR act – activates the human aryl hydrocarbon receptor | hit rate 2.5% among 320,000 | AHR-responsive luciferase reporter cells, luminescence | activation, % at 5 µM; in the data active = activation above about 47%;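 also: 0% = vehicle wells and 100% = reference agonist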
GAA850 FXN act – increases GAA850 frataxin promoter reporter activity; AID 540364; activation, % at 6 µM; hit rate 0.56% among 360,000; HEK293 lucGAA850 FXN promoter luciferase reporter, 24 h; percent of 10 µM SAHA response;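 active = activation above the average of all compounds screened plus 3 SD, cutoff fixed separately per campaign, cut at about 7.5% in these data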;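 also: 0% = DMSO wells and 100% = 10 µM SAHA wells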
HTR2A ag – activates the mouse 5-HT2A serotonin receptor | P35363 | CHO-K1 mHTR2A beta-arrestin complementation, luminescence; percent of 30 µM serotonin response | activation, % at 7.6 µM | hit rate 0.66% among 360,000;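 active = activation above a run cutoff, the mean activation of all tested compounds plus 3 SD, cut at about 14% in these data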;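 also: 0% = plate median of compound wells and 100% = 30 µM serotonin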
MC4R ag barr – human MC4R agonism via beta-arrestin; activation, % at 8.9 µM; P32245; hit rate 0.98% among 360,000; U2OS MC4R beta-arrestin complementation, luminescence; percent of melanotan II response, DMSO zero;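 active = activation above a per-plate cutoff, the mean activation of sample wells on that plate plus 3 SD, cut at about 8% in these data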
MOR ag counter – OPRM1 agonism in mouse HTR2A counterscreen | shares compounds with HTR2A ag | U2OS OPRM1 beta-arrestin PathHunter, luminescence; DMSO 0%, DAMGO 9.3 µM 100% | activation, % at 9.3 µM | hit rate 5.3% among 2,300;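 active = mean activation above the mean of DMSO-only wells plus 3 SD, cut at about 0.5% in these data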
m5-HT2A ag conf – confirmation of mouse HTR2A serotonin receptor agonists; CHO-K1 PathHunter beta-arrestin recruitment, luminescence; DMSO 0%, 30 µM serotonin 100%; shares compounds with HTR2A ag; hit rate 19% among 2,300; activation, % at 7.6 µM;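 active = mean activation across triplicates above the hit threshold derived in the original primary screen, cut at about 15% in these data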
* hit, by the source's call; x = no result given.

SMILES	MC4R antagonist	AHR act	GAA850 FXN act	HTR2A ag	MC4R ag barr	MOR ag counter	m5-HT2A ag conf
NC(=O)c1ccc(/C=N/O)[n+](Cc2ccccc2)c1	11.5	-1.0	0.3	16.0*	-0.3	-0.6	-2.9
Cc1cc(C)cc(CC(=O)N2CCC2(C)C(=O)NS(=O)(=O)c2ccc(C#N)cc2)c1 (stereo not drawn)	-0.9	x	-0.6	15.7*	-0.7	-0.7	-2.6
Cc1cc2nc(-c3ccccc3O)[nH]c2cc1C	3.7	x	3.6	2.3	6.7	x	x
Cc1ccccc1C(=O)Nc1ccnc(-c2ccncc2)n1	12.8	17.1	-1.9	19.5*	-2.1	0.0	1.3
COc1ccc(NC(=O)CN(C)CC(=O)NCC(=O)Nc2ccc(F)cc2)cc1	-0.5	-0.4	-0.3	15.9*	-3.5	-0.6	-3.4
Cc1nnc(SCC(=O)Nc2cc(Cl)ccc2Cl)n1CC1CCCO1 (stereo not drawn)	1.2	0.4	1.8	16.7*	0.2	-0.2	-2.6
CCCCCNC(=O)c1[nH]c(C(F)(F)F)nc1-c1ccccc1	x	x	x	-0.4	x	x	x
COc1ccc(Nc2nnc(-c3ccc(O)cc3)c3ccccc23)cc1	-12.5	23.2	1.0	30.4*	3.9	-0.5	5.8
CC1(c2nnnn2C2CCCCC2)CCC(=O)N1Cc1ccc2c(c1)OCO2 (stereo not drawn)	x	x	x	-0.9	x	x	x
COc1cc(-c2nc3ccccn3c2/N=C/c2cc(OC)c(OC)c(OC)c2)ccc1O	-14.7	4.9	-3.7	-0.4	-0.5	x	x
NS(=O)(=O)c1cccc(C(=O)N2CCCc3ccccc32)c1	13.4	x	-0.7	-7.7	-1.9	x	x
CC1CCC(C(C)C)C(OC(=O)Cn2c(-c3ccccc3)[n+](C)c3ccccc32)C1 (stereo not drawn)	-13.1	-0.6	-10.5	2.1	2.3	x	x
Cc1ccc(S(=O)(=O)N/N=C/c2ccc(C(=O)O)cc2)cc1	-3.5	1.6	-1.4	-5.6	-0.3	x	x
Cc1ccc(S(=O)(=O)NC(=O)NCc2ccccn2)cc1	-6.0	1.1	2.5	14.4*	1.0	-0.5	-2.7
Cn1cc(C(F)(F)F)nc1-c1ccc(OCC(O)CNCCOc2ccc(O)c(C(N)=O)c2)cc1 (stereo not drawn)	0.9	-0.3	0.1	32.9*	0.7	-0.9	116.5*
CCOc1nc(-c2ccc(Cl)cc2)nc2ccccc12	-2.2	61.6*	2.6	26.8*	-0.7	-0.5	0.9
CCC(OC(=O)c1nsc(Cl)c1Cl)C(=O)NCc1cccs1 (stereo not drawn)	1.4	8.5	1.3	26.9*	-0.5	-0.6	-2.6
Cc1ccc(NC(=O)C2CCCN2C(=O)OCc2ccccc2)cc1F (stereo not drawn)	6.5	1.5	-3.0	14.7*	-3.3	-0.5	-5.1
c1ccc(COc2ccc(CN3CCN(c4ccccn4)CC3)cc2)cc1	-0.3	3.9	5.5	26.8*	0.9	-0.6	98.5*
Cn1c(=S)c2[nH]c(SCC3CCCO3)nc2n(C)c1=O (stereo not drawn)	3.9	x	2.1	0.7	-1.3	x	x
COc1ccc(-c2sc3cc4c(cc3c2-c2ccc(OCCN3CCOCC3)cc2)OCO4)cc1	-3.9	1.4	-1.1	4.7	0.5	x	x
CCOC(=O)CC(=O)CSCC(=O)Nc1ccc(C)cc1	-4.2	3.4	2.4	15.6*	1.9	-0.3	0.9
CCc1ccc([C@@H]2C[C@H]3[C@@H](CN2S(=O)(=O)c2ccc(C)cc2)C(=O)C[C@@H](c2ccc(C)cc2)N3S(=O)(=O)c2ccc(C)cc2)cc1	-4.3	x	-0.4	-2.6	1.3	x	x
Cn1ccc2c(/C=C/c3ccc(F)cc3)cc3c(c21)C1CCC3C1 (stereo not drawn)	x	x	x	-4.1	x	x	x
NC(N)=NC(=O)Cc1c(Cl)cccc1Cl	6.5	-0.1	1.4	30.0*	-1.1	-0.7	39.8*
SMILES	MC4R antagonist	AHR act	GAA850 FXN act	HTR2A ag	MC4R ag barr	MOR ag counter	m5-HT2A ag conf
CC(C)(C)NS(=O)(=O)c1cc(C(=O)Nc2sccc2C#N)ccc1Cl	20.2	10.7	0.1	18.1*	-2.6	-0.4	15.2*
CCc1ccc(OC(C)C(=O)N(Cc2ccco2)C2CCS(=O)(=O)C2)cc1 (stereo not drawn)	15.8	4.6	0.5	23.0*	1.6	-0.7	-5.3
COc1cc(OC)nc(NC(=O)CS(=O)(=O)c2ccccc2)n1	5.8	-0.2	0.9	15.7*	3.6	0.1	2.6
O=C1[C@@H](Oc2ccccc2)[C@@H](c2cccnc2)N1c1ccccc1	4.9	x	-3.7	-5.5	-1.1	x	x
O=c1cc(-c2ccc(Cl)cc2)[nH]c2ccccc12	x	22.7	x	x	x	x	x
O=C(c1ccc(-c2ccc([N+](=O)[O-])cc2)o1)N1CCCCCCC1	22.1	1.1	5.6	15.1*	-1.1	-0.6	-5.6
CCN(C[C@H]1N[C@@](C)(C(=O)OC)[C@H]2C(=O)N(C)C(=O)[C@@H]12)S(=O)(=O)c1ccc(F)cc1	9.5	-0.7	-0.1	3.9	1.9	x	x
C/C(=N\NC(=O)c1ccc2ccccc2c1)c1cccs1	-2.5	x	2.7	-15.2	-3.5	x	x
COc1ccccc1CN1CC(C(=O)NCc2cc(C)on2)CCC1=O (stereo not drawn)	9.5	-1.7	2.7	15.8*	-2.6	-0.3	2.1
Nc1nccc(-c2cccs2)n1	-7.2	0.8	0.8	2.5	-0.4	x	x
COC(=O)[C@]12CCCCC=C1N(CCC1=CCCCC1)C(=O)[C@H](CC(=O)NCC13CC4CC(CC(C4)C1)C3)C2	x	x	x	-4.9	x	x	x
CC(C)Cc1cc(C(=O)Nc2ccc(F)cc2F)no1	18.3	-1.5	1.4	17.5*	2.4	-0.6	-2.5
CC1(C(=O)NS(=O)(=O)c2ccc(C#N)cc2)CCN1C(=O)Cc1ccsc1 (stereo not drawn)	-0.8	x	2.3	-1.1	-1.1	x	x
Cc1ccccc1N1CC(C(=O)N2CCc3ccccc32)CC1=O (stereo not drawn)	8.0	19.3	-1.5	17.3*	1.5	-0.5	-1.6
COc1ccc(NC(C)=O)cc1S(=O)(=O)N1CC=C(c2ccccc2)CC1	-0.4	0.8	1.5	1.1	-1.4	x	x
O=C(Nc1ccc(F)cc1)C(c1ccnc2ccccc12)N1CCN(CC(=O)N2CCCC2)CC1 (stereo not drawn)	x	x	x	-1.1	x	x	x
Cc1ccc(S(=O)(=O)CC(=O)Nc2nc(C(C)(C)C)cs2)cc1	11.4	-1.3	-0.9	18.8*	4.0	-0.1	-1.4
COc1ccc(CN2C(=O)C(CC(=O)NC3CCCC3)CC(C(=O)N(C)C)=C2C)cc1 (stereo not drawn)	5.4	x	0.9	30.0*	-0.1	-0.7	-2.2
CC1=C(C(=O)N2CCCCCC2)CC(CC(=O)NC2CCCC2)C(=O)N1Cc1ccc(C(C)(C)C)cc1 (stereo not drawn)	x	x	x	14.7*	x	-0.6	-2.3
CC(C)(C)c1cc(CN(CCO)CCO)c(O)c(C(C)(C)C)c1	5.0	-0.1	2.9	3.3	1.6	x	x

Assay outcomes as filed in PubChem.
